Active and inactive are the calls of the source. No cut-off for these calls is given here.

In test [1] the target is T1, E3 ubiquitin-protein ligase Mdm2/Histone deacetylase 1 (Homo sapiens) (UniProt Q00987+Q13547). Put plainly: PROTAC activity at MDM2/HDAC1 in human HCT-116 cells assessed as decrease in HDAC1 abundance by measuring remaining activity at 0.1 uM measured after 24 hrs by Western blot analysis (reference value: 100%). It counts as cell-based. The gist of the method:
(§1)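 HCT116 cells seeded in six-well plates for 24 h, then exposed 24 h to compound (0.01–10 μM) or DMSO in fresh medium. Lysis in Tris-HCl/NaCl/NP-40/Triton X-100 with protease inhibitor. Bradford-normalised 30 μg protein per lane. Quantitative Western blot used specific HDAC1, HDAC2, HDAC3, LSD1 or Sin3a antibodies with IRDye secondaries. Abundance compared with DMSO, n = 2 replicates.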

In test [2] the target is T1, E3 ubiquitin-protein ligase Mdm2/Histone deacetylase 1 (Homo sapiens). Put plainly: PROTAC activity at MDM2/HDAC1 in human HCT-116 cells assessed as decrease in HDAC1 abundance by measuring remaining activity at 1 uM measured after 24 hrs by Western blot analysis (reference value: 100%). The class given is cell-based. The gist of the method:
as §1

The target is the same in test [3]. The test is described as follows: PROTAC activity at MDM2/HDAC1 in human HCT-116 cells assessed as decrease in HDAC1 abundance by measuring remaining activity at 10 uM measured after 24 hrs by Western blot analysis (reference value: 100%). The class given is cell-based. In short, it runs like this:
as §1

For test [4], the target named is T2, E3 ubiquitin-protein ligase Mdm2/Histone deacetylase 2 (Homo sapiens) (UniProt Q00987+Q92769). Put plainly: PROTAC activity at MDM2/HDAC2 in human HCT-116 cells assessed as decrease in HDAC2 abundance by measuring remaining activity at 0.1 uM measured after 24 hrs by Western blot analysis (reference value: 100%). It counts as cell-based. In short, it runs like this: as §1

Test [5] concerns the target T2, E3 ubiquitin-protein ligase Mdm2/Histone deacetylase 2 (Homo sapiens). Put plainly: PROTAC activity at MDM2/HDAC2 in human HCT-116 cells assessed as decrease in HDAC2 abundance by measuring remaining activity at 1 uM measured after 24 hrs by Western blot analysis (reference value: 100%). The class given is cell-based. The gist of the method: as §1
For test [6] the target is unchanged. The test is described as follows: PROTAC activity at MDM2/HDAC2 in human HCT-116 cells assessed as decrease in HDAC2 abundance by measuring remaining activity at 10 uM measured after 24 hrs by Western blot analysis (reference value: 100%). The class given is cell-based. The gist of the method: as §1
Test [7] deals with T3, E3 ubiquitin-protein ligase Mdm2/Histone deacetylase 3 (Homo sapiens) (UniProt Q00987+O15379). Put plainly: PROTAC activity at MDM2/HDAC3 in human HCT-116 cells assessed as reduction in HDAC3 abundance by measuring remaining activity at 0.1 uM measured after 24 hrs by Western blot analysis (reference value: 100%). It counts as cell-based. The gist of the method:
(§2)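 HCT116 cells in DMEM with 10% FBS and glutamine/penicillin/streptomycin at 37 °C, 5% CO2. Seeded 4 × 10^5 cells/well, after 24 h treated 24 h with DMSO or compound in fresh medium. Lysed in Tris-HCl/NaCl/NP-40/Triton X-100 buffer with protease inhibitor, Bradford-quantified, 30 μg protein per lane. Quantitative Western blot with specific HDAC1/2/3 antibodies, IRDye secondaries, infrared imaging, versus DMSO. n = 2 replicates.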

The target in test [8] is T3, E3 ubiquitin-protein ligase Mdm2/Histone deacetylase 3 (Homo sapiens). Put plainly: PROTAC activity at MDM2/HDAC3 in human HCT-116 cells assessed as reduction in HDAC3 abundance by measuring remaining activity at 1 uM measured after 24 hrs by Western blot analysis (reference value: 100%). It counts as cell-based. The gist of the method:
as §2

Test [9] has the same target. Put plainly: PROTAC activity at MDM2/HDAC3 in human HCT-116 cells assessed as reduction in HDAC3 abundance by measuring remaining activity at 10 uM measured after 24 hrs by Western blot analysis (reference value: 100%). The class given is cell-based. The gist of the method:
as §2

In test [10] the target is Histone deacetylase 3 (Homo sapiens) (UniProt O15379). Put plainly: Induction of HDAC3 degradation in human HCT-116 cells assessed as reduction in HDAC3 abundance by measuring remaining activity at 10 uM measured after 24 hrs by Western blot analysis. The class given is cell-based. In short, it runs like this: as §1
Test [11] has the same target. The test is described as follows: Induction of HDAC3 degradation in human HCT-116 cells assessed as reduction in HDAC3 abundance by measuring remaining activity at 1 uM measured after 24 hrs by Western blot analysis. The class given is cell-based. In short, it runs like this: as §1
The target in test [12] is von Hippel-Lindau disease tumor suppressor/Histone deacetylase 1 (Homo sapiens) (UniProt Q13547+P40337). The test is described as follows: PROTAC activity at VHL/HDAC1 in human HCT-116 cells assessed as decrease in HDAC1 abundance by measuring remaining activity at 10 uM measured after 24 hrs by Western blot analysis (reference value: 100%). It counts as cell-based. In short, it runs like this:
as §2

Test [13] deals with von Hippel-Lindau disease tumor suppressor/Histone deacetylase 2 (Homo sapiens) (UniProt Q92769+P40337). The test is described as follows: PROTAC activity at VHL/HDAC2 in human HCT-116 cells assessed as decrease in HDAC2 abundance by measuring remaining activity at 10 uM measured after 24 hrs by Western blot analysis (reference value: 100%). It counts as cell-based. The gist of the method: as §2

In test [14] the target is von Hippel-Lindau disease tumor suppressor/Histone deacetylase 3 (Homo sapiens) (UniProt O15379+P40337). Put plainly: PROTAC activity at VHL/HDAC3 in human HCT-116 cells assessed as reduction in HDAC3 abundance by measuring remaining activity at 10 uM measured after 24 hrs by Western blot analysis (reference value: 100%). The class given is cell-based. In short, it runs like this:
as §2

In test [15] the test system is HCT-116. The test is described as follows: Effect on histone H3 lysine K56 acetylation in human HCT-116 cells assessed as increase in H3K56ac level at 10 uM by Western blot analysis. It counts as functional, cell-based. The gist of the method:
(§3)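 HCT116 cells (DMEM, 10% FBS, glutamine/pen/strep, 37 °C, 5% CO2) seeded 24 h, then treated with DMSO or compound in fresh medium. Pellets after lysis were acid-extracted with 0.4 N H2SO4 at 4 °C overnight. Acid histone extract run on 4–12% bis-Tris gels, transferred to nitrocellulose and probed for H3K56ac. IRDye secondaries with infrared imaging.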

The target of test [16] is T4, Paired amphipathic helix protein Sin3a (Homo sapiens) (UniProt Q96ST3).
T4 sequence (whole entry): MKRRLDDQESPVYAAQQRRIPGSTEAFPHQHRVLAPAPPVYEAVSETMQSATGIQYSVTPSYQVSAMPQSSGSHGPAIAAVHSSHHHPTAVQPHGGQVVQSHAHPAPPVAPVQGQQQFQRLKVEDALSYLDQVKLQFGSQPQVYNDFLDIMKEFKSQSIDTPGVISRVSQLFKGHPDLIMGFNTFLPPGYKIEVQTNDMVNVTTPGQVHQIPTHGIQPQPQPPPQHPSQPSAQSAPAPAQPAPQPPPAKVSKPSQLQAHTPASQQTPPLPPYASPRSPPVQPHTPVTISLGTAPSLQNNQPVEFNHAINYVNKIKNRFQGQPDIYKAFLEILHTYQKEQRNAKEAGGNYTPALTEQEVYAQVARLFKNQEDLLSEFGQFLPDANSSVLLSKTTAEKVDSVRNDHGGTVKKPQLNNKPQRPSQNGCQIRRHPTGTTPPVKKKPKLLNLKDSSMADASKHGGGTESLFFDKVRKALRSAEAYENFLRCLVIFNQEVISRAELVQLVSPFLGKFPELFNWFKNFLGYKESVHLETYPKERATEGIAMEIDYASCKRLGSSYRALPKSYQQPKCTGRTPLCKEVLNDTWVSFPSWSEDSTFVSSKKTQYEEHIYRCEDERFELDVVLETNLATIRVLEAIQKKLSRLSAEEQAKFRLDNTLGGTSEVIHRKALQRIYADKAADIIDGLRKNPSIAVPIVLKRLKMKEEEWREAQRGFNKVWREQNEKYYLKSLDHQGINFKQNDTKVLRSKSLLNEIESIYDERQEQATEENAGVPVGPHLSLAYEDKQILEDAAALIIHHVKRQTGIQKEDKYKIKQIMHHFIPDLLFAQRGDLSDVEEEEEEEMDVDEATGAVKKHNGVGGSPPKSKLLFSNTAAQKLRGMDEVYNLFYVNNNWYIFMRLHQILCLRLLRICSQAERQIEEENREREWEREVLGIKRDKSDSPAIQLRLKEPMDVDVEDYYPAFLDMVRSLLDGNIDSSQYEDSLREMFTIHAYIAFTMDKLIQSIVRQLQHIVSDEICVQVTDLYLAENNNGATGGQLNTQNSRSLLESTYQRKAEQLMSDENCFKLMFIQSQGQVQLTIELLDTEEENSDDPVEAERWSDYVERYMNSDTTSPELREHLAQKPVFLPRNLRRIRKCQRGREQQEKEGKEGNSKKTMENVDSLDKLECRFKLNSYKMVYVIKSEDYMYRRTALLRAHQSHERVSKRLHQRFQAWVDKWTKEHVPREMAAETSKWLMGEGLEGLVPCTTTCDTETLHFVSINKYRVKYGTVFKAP
Put plainly: Induction of SIN3A degradation in human HCT-116 cells assessed as reduction in SIN3A abundance by measuring remaining activity at 10 uM measured after 24 hrs by Western blot analysis (reference value: 100%). The class given is cell-based. The gist of the method:
as §1

In test [17] the target is Lysine-specific histone demethylase 1A (Homo sapiens) (UniProt O60341). The test is described as follows: Induction of LSD1 degradation in human HCT-116 cells assessed as reduction in LSD1 abundance by measuring remaining activity at 10 uM measured after 24 hrs by Western blot analysis (reference value: 100%). The class given is cell-based. In short, it runs like this: as §1

A short description of test [18]: Inhibition of LSD1-CoREST-HDAC (unknown origin) by AMC-fluorescence assay. Also noted: species or system Homo sapiens.
For test [19], the system named is HCT-116. Put plainly: Effect on histone H3 lysine K56 acetylation in human HCT-116 cells assessed as increase in H3K56ac level at 0.1 to 10 uM by Western blot analysis. It counts as functional, cell-based. As to conditions: dose 0.1-10 µM. The gist of the method:
as §3

T3 sequence (O15379 whole entry, looked up): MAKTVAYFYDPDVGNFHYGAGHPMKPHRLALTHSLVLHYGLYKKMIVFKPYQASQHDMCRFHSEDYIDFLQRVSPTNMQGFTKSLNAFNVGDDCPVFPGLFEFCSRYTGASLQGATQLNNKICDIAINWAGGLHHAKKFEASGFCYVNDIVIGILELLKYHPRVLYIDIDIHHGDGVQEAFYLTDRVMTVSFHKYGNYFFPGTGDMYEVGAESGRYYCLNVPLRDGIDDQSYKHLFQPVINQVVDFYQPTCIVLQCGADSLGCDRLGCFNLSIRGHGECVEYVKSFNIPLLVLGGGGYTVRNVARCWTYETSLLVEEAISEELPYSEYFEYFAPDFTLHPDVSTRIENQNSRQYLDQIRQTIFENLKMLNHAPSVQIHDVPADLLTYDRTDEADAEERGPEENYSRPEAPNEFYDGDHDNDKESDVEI
T3 sequence (Q00987 whole entry, looked up): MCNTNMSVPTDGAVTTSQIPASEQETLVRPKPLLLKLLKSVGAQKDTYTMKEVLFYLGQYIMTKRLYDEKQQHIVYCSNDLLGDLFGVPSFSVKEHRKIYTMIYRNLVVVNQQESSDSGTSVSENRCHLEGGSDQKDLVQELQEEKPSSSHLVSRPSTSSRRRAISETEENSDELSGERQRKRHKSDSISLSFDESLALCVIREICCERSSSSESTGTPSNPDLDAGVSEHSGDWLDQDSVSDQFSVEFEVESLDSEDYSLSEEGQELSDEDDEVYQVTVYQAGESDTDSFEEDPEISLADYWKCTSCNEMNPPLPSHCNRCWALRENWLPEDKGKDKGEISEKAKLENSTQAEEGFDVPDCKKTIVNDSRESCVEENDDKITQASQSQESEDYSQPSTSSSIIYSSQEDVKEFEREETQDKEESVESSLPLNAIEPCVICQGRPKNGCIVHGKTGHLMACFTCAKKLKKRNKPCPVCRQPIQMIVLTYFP
Histone deacetylase 3 (Homo sapiens), sequence (O15379 whole entry): as the sequence (O15379 whole entry, looked up) above
T2 sequence (Q00987 whole entry, looked up): as the sequence (Q00987 whole entry, looked up) above
T2 sequence (Q92769 whole entry, looked up): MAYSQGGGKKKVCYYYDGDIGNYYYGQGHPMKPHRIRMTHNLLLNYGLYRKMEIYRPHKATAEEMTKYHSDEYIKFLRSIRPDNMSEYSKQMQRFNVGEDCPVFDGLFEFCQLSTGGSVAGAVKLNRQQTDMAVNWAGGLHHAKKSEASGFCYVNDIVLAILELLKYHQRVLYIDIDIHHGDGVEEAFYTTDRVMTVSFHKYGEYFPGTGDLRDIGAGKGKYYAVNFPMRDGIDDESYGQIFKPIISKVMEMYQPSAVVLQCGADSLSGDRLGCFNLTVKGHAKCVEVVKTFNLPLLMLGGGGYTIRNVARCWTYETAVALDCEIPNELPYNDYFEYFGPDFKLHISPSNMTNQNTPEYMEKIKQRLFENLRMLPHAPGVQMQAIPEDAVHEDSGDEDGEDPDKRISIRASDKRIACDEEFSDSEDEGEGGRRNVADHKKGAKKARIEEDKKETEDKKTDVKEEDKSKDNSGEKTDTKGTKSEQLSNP
T1 sequence (Q00987 whole entry, looked up): as the sequence (Q00987 whole entry, looked up) above
T1 sequence (Q13547 whole entry, looked up): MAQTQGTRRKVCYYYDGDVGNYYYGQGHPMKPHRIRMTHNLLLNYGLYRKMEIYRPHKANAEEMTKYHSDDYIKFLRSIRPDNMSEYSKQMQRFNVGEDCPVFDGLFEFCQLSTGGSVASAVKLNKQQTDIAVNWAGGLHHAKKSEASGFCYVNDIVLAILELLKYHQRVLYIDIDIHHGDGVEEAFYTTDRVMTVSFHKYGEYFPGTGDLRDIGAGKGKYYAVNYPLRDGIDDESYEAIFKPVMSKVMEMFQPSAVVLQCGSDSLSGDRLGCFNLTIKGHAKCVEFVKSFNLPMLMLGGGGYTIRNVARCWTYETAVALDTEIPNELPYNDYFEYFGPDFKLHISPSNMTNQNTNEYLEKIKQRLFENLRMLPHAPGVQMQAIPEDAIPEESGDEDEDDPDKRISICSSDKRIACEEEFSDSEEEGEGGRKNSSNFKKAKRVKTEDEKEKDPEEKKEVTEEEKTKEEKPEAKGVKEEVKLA
von Hippel-Lindau disease tumor suppressor/Histone deacetylase 3 (Homo sapiens), sequence (O15379 whole entry, looked up): as the sequence (O15379 whole entry, looked up) above
von Hippel-Lindau disease tumor suppressor/Histone deacetylase 3 (Homo sapiens), sequence (P40337 whole entry, looked up): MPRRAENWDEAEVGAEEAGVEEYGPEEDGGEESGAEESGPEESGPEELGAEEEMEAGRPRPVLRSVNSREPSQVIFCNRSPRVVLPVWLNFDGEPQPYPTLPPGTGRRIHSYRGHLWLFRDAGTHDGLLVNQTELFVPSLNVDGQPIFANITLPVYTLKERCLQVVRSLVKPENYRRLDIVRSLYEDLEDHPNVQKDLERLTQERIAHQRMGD
von Hippel-Lindau disease tumor suppressor/Histone deacetylase 2 (Homo sapiens), sequence (P40337 whole entry, looked up): as above
von Hippel-Lindau disease tumor suppressor/Histone deacetylase 2 (Homo sapiens), sequence (Q92769 whole entry, looked up): as the sequence (Q92769 whole entry, looked up) above
von Hippel-Lindau disease tumor suppressor/Histone deacetylase 1 (Homo sapiens), sequence (P40337 whole entry, looked up): as the sequence (P40337 whole entry, looked up) above
von Hippel-Lindau disease tumor suppressor/Histone deacetylase 1 (Homo sapiens), sequence (Q13547 whole entry, looked up): as the sequence (Q13547 whole entry, looked up) above

Consider `COc1cc(C(=O)NCCCCCCCC(=O)Nc2ccc(C(=O)Nc3ccccc3N)cc2)ccc1NC(=O)[C@@H]1N[C@@H](CC(C)(C)C)[C@](C#N)(c2ccc(Cl)cc2F)[C@H]1c1cccc(Cl)c1F`, for which the Activity was found to be 93% in test [1]; 88% in test [2]; 101% in [3]; 100% in test [4]; 101% in test [5]; 100% in test [6]. Further, the figures for the Activity in [7], in test [8] and in [9] were 114%, 114% and 109%, respectively.

As for `COc1cc(C(=O)O)ccc1NC(=O)[C@@H]1N[C@@H](CC(C)(C)C)[C@](C#N)(c2ccc(Cl)cc2F)[C@H]1c1cccc(Cl)c1F`, the Activity in test [10] amounted to 101%; in test [11], 110%.

Take `Cc1ncsc1-c1ccc(CNC(=O)[C@@H]2C[C@@H](O)CN2C(=O)[C@@H](NC(=O)CCCCCCCCCCC(=O)Nc2ccc(C(=O)Nc3ccccc3N)cc2)C(C)(C)C)cc1`: the Activity worked out at 37% in test [12]; 58% in test [13]; 88% in [14]; 85% in test [16]; 97% in test [17]. For the same compound, the result in the test on HCT-116 [15] was Active.

On to `COc1cc(C(=O)NCCCCCCCCCCCC(=O)Nc2ccc(C(=O)Nc3ccccc3N)cc2)ccc1NC(=O)[C@@H]1N[C@@H](CC(C)(C)C)[C@](C#N)(c2ccc(Cl)cc2F)[C@H]1c1cccc(Cl)c1F`, for which the Activity in test [1] stood at 98%; in test [2], 103%; in [3], 109%; in [4], 100%; in test [5], 101%; in test [6], 103%. The Activity in test [7] was determined as 101%; in test [8], 102%; in [9], 118%.

On to `CC(=O)Nc1ccc(C(=O)Nc2ccccc2N)cc1` [TACEDINALINE], for which the Activity is 138% in test [10], 122% in test [11], 81% in test [16] and 109% in test [17]. Further, the outcome in the test on HCT-116 [15] was Active. In [18], the IC50 was roughly 500 nM.

Turning to `COc1cc(C(=O)NCCOCCOCCOCCC(=O)Nc2ccc(C(=O)Nc3ccccc3N)cc2)ccc1NC(=O)[C@@H]1N[C@@H](CC(C)(C)C)[C@](C#N)(c2ccc(Cl)cc2F)[C@H]1c1cccc(Cl)c1F`, in the test on HCT-116 [19], the result was inactive. For the same compound, the Activity in [1] came to 91%; in test [2] it was 85%; in [3], 65%; in test [4], 102%; in test [5], 94%; in test [6] it was 84%. For the same compound, the Activity was determined as 112% in test [7], 128% in test [8] and 122% in [9].

For the origin of these results see ChEMBL document CHEMBL5357024, “MDM2 Antagonist Idasanutlin Reduces HDAC1/2 Abundance and Corepressor Partners but Not HDAC3” (ACS Med Chem Lett, 2024).
